Measured values as given in ChEMBL document CHEMBL1132342, “Novel hypotensive agents from Verbesina caracasana. 6. Synthesis and pharmacology of caracasandiamide” (1999).
Several values for one entry are separate records, joined by “and”; a condition that tells them apart may be missing. Equal entries are not always repeated.

Assays:
Rattus norvegicus [1] = assay: Change in mean aortic flow after iv administration of 400 ug/Kg in anesthetized rats; type: functional
Method in brief: (§1)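 Male Wistar rats (299 ± 3 g) were anesthetized with ethylurethane ip, tracheally cannulated and breathing spontaneously, at 37 °C, and stabilized for 60 min. Doses of 50-3200 µg/kg (ratio 2.0) in saline were injected by femoral vein, 50 µL each. Recordings: femoral arterial BP, electromagnetic abdominal-aortic flow, SV from integrated pulsatile flow, polygraphic RF. Peak changes, mean ± SE, n = 12 (n = 7 at 3200).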

Rattus norvegicus [2] = assay: Maximum rate of rise of the left ventricular isovolumetric pressure was measured after iv administration of 1600 ug/Kg compound (treatment with papaverine(1 mg/Kg/min, iv)in anesthetized rats; type: functional, Heart left ventricle
Method in brief: (§2)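 Anesthetized rats, n = 6 per group, received iv doses of 200–1600 µg/kg (ratio 2.0) either alone (control) or under pretreatment: continuous iv papaverine infusion 1 mg/kg/min, reserpine 5 mg/kg/day ip for 2 days, or hexamethonium 5 mg/kg iv. Peak changes in BP, heart rate and dP/dt recorded; means ± SE, p < 0.05 versus control.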

Rattus norvegicus [3] = assay: Maximum rate of rise of the left ventricular isovolumetric pressure was measured after iv administration of 400 ug/Kg in the presence of isoprenaline (agonist) in anesthetized rats; type: functional, Heart left ventricle
Method in brief: (§3)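 Anesthetized male Wistar rats, two groups of 8, received 400 or 1600 µg/kg iv. Before and after this dose, iv agonist challenges were given: noradrenaline 1 µg/kg, adrenaline, acetylcholine 2.50 µg/kg, or isoprenaline. Systolic/diastolic BP, heart rate and dP/dt responses were recorded before (control) and after dosing; significance was set at p < 0.05 versus control.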

Rattus norvegicus [4] = assay: Change in heart rate after iv administration of 1600 ug/Kg in the presence of acetylcholine (agonist) in anesthetized rats; type: functional
Method in brief: (§4)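 Urethane-anesthetized male Wistar rats (16 rats, two equal groups) received 400 or 1600 µg/kg compound iv. Cardiovascular responses to iv agonist boluses (noradrenaline 1 µg/kg, acetylcholine 2.50 µg/kg, adrenaline, isoprenaline) were measured before and after compound dosing. Peak responses are given as mean ± SE; p < 0.05 versus control mean.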

Rattus norvegicus [5] = assay: Change in stroke volume after iv administration of 400 ug/Kg in anesthetized rats; type: functional; method in brief: as §1
Rattus norvegicus [6] = assay: Change in stroke volume after iv administration of 3200 ug/Kg in anesthetized rats; type: functional; method in brief: as §1
Rattus norvegicus [7] = assay: Change in diastolic blood pressure after iv administration of 50 ug/Kg in anesthetized rats; type: functional, Artery
Method in brief: (§5)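 Adult male Wistar rats under ip ethylurethane (10% w/v in saline, 1 mL/kg) with tracheal cannula and spontaneous breathing, kept at 37 °C. Arterial BP was recorded by femoral artery catheter; compound in saline (50 µL) was given via femoral vein at 50–3200 µg/kg, ratio 2.0. Peak change is given as mean ± SE, n = 12 (n = 7 at 3200 µg/kg).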

Rattus norvegicus [8] = assay: Change in respiratory frequency after iv administration of 200 ug/Kg in anesthetized rats; type: functional; method in brief: as §1
Rattus norvegicus [9] = assay: Maximum rate of rise of the left ventricular isovolumetric pressure was measured after iv administration of 400 ug/Kg in the presence of acetylcholine (agonist) in anesthetized rats; type: functional, Heart left ventricle; method in brief: as §3
Rattus norvegicus [10] = assay: Change in diastolic blood pressure after iv administration of 1600 ug/Kg in the presence of isoprenaline (agonist) in anesthetized rats; type: functional, Artery; method in brief: as §4
Rattus norvegicus [11] = assay: Change in mean aortic flow after iv administration of 800 ug/Kg in anesthetized rats; type: functional; method in brief: as §1
Rattus norvegicus [12] = assay: Change in heart rate after iv administration of 100 ug/Kg in anesthetized rats; type: functional; method in brief: as §5
Rattus norvegicus [13] = assay: Change in heart rate after iv administration of 1600 ug/Kg in the presence of adrenaline (agonist) in anesthetized rats; type: functional; method in brief: as §4
Rattus norvegicus [14] = assay: Maximum rate of rise of the left ventricular isovolumetric pressure after iv administration of 1600 ug/Kg compound (treatment with reserpine(5 mg/kg/day for 2 days, ip)in anesthetized rats; type: functional, Heart left ventricle; method in brief: as §2
Rattus norvegicus [15] = assay: Change in systolic blood pressure after iv administration of 100 ug/Kg in anesthetized rats; type: functional, Artery; method in brief: as §1
Rattus norvegicus [16] = assay: Change in respiratory frequency after iv administration of 1600 ug/Kg in anesthetized rats; type: functional; method in brief: as §1
Rattus norvegicus [17] = assay: Maximum rate of rise of the left ventricular isovolumetric pressure was measured after iv administration of 400 ug/Kg in the presence of noradrenaline (agonist) in anesthetized rats; type: functional, Heart left ventricle; method in brief: as §3
Rattus norvegicus [18] = assay: Change in diastolic blood pressure after iv administration of 4.12 uM/kg in anesthetized rats; type: functional, Artery
Rattus norvegicus [19] = assay: Change in diastolic blood pressure after iv administration of 400 ug/Kg in anesthetized rats; type: functional, Artery; method in brief: as §5
Rattus norvegicus [20] = assay: Change in stroke volume after iv administration of 800 ug/Kg in anesthetized rats; type: functional; method in brief: as §1
Rattus norvegicus [21] = assay: Change in respiratory frequency after iv administration of 800 ug/Kg in anesthetized rats; type: functional; method in brief: as §1
Rattus norvegicus [22] = assay: Change in systolic blood pressure after iv administration of 1600 ug/Kg compound (treatment with papaverine(1 mg/Kg/min, iv)in anesthetized rats; type: functional, Artery
Method in brief: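 Urethane-anesthetized male Wistar rats, 6 per group, received iv doses of 200-1600 µg/kg (ratio 2.0) given alone or under a pretreatment. Pretreatments were continuous iv papaverine infusion (1 mg/kg/min), reserpine 5 mg/kg/day ip for 2 days, or hexamethonium 5 mg/kg iv. Peak changes in femoral arterial BP and HR were recorded; values are mean ± SE.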

Rattus norvegicus [23] = assay: Change in systolic blood pressure after iv administration of 1600 ug/Kg in the presence of adrenaline (agonist) in anesthetized rats; type: functional, Artery
Rattus norvegicus [24] = assay: Change in systolic blood pressure after iv administration of 50 ug/Kg in anesthetized rats; type: functional, Artery
Method in brief: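 Urethane-anesthetized (10% w/v, […] ip in saline) adult male Wistar rats, trachea cannulated, breathing spontaneously, 37 °C. Femoral artery catheter for blood pressure, femoral vein for dosing. Sequential iv doses 50–3200 µg/kg (ratio 2.0) in saline, each given after parameters returned to baseline. Peak changes recorded; means ± SE, n = 12 (n = 7 at 3200 µg/kg).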

Rattus norvegicus [25] = assay: Change in diastolic blood pressure after iv administration of 1600 ug/Kg in the presence of acetylcholine (agonist) in anesthetized rats; type: functional, Artery; method in brief: as §4
Rattus norvegicus [26] = assay: Change in mean aortic flow after iv administration of 3200 ug/Kg in anesthetized rats; type: functional; method in brief: as §1
Rattus norvegicus [27] = assay: Change in diastolic blood pressure after iv administration of 1600 ug/Kg in the presence of noradrenaline (agonist) in anesthetized rats; type: functional, Artery; method in brief: as §4
Rattus norvegicus [28] = assay: Change in systolic blood pressure after iv administration of 1600 ug/Kg in the presence of noradrenaline (agonist) in anesthetized rats; type: functional, Artery
Rattus norvegicus [29] = assay: Change in respiratory frequency after iv administration of 3200 ug/Kg in anesthetized rats; type: functional; method in brief: as §1

COc1ccc(C2C(c3ccc(OC)c(OC)c3)[C@H](C(=O)NCCCC/N=C(\N)NCC=C(C)C)[C@@H]2C(=O)NCCCC/N=C(\N)NCC=C(C)C)cc1OC (some centres undefined) [CARACASANDIAMIDE]
Mean aortic flow (Rattus norvegicus [1]): -14 mL/min
dP/dt (Rattus norvegicus [2]): 3321 mmHg s-1
dP/dt (Rattus norvegicus [3]): 13696 mmHg s-1
Heart rate (Rattus norvegicus [4]): -34 beats min-1
Change in stroke volume (Rattus norvegicus [5]): -23%
Stroke volume (Rattus norvegicus [5]): -46 µL
Change in stroke volume (Rattus norvegicus [6]): -58%
Stroke volume (Rattus norvegicus [6]): -117 µL
BP (Rattus norvegicus [7]): 10 mmHg
Change in BP (Rattus norvegicus [7]): 13%
Change in respiratory frequency (Rattus norvegicus [8]): 9 beats min-1 and 9%
dP/dt (Rattus norvegicus [9]): -5820 mmHg s-1
BP (Rattus norvegicus [10]): -66 mmHg
Change in mean aortic flow (Rattus norvegicus [11]): -34%
Mean aortic flow (Rattus norvegicus [11]): -25 mL/min
Change in heart rate (Rattus norvegicus [12]): -3%
Heart rate (Rattus norvegicus [12]): -10 beats min-1
Heart rate (Rattus norvegicus [13]): 7 beats min-1
dP/dt (Rattus norvegicus [14]): 1238 mmHg s-1
BP (Rattus norvegicus [15]): 12 mmHg
Change in BP (Rattus norvegicus [15]): 12%
Change in respiratory frequency (Rattus norvegicus [16]): -61 beats min-1 and -64%
dP/dt (Rattus norvegicus [17]): 5136 mmHg s-1
BP (Rattus norvegicus [18]): -47 mmHg
BP (Rattus norvegicus [19]): -17 mmHg
Change in BP (Rattus norvegicus [19]): -22%
Change in stroke volume (Rattus norvegicus [20]): -43%
Stroke volume (Rattus norvegicus [20]): -86 µL
Change in respiratory frequency (Rattus norvegicus [21]): -15 beats min-1 and -16%
BP (Rattus norvegicus [22]): -33 mmHg
BP (Rattus norvegicus [23]): 14 mmHg
BP (Rattus norvegicus [24]): 17 mmHg
Change in BP (Rattus norvegicus [24]): 16%
BP (Rattus norvegicus [25]): -54 mmHg
Change in mean aortic flow (Rattus norvegicus [26]): -56%
Mean aortic flow (Rattus norvegicus [26]): -41 mL/min
BP (Rattus norvegicus [27]): 10 mmHg
BP (Rattus norvegicus [28]): 24 mmHg
Change in respiratory frequency (Rattus norvegicus [29]): -67 beats min-1 and -70%
